Results from different studies.
Each line is one published result; the experiments were not run side by side.
Observed: cell growth or viability

Compound | cell line | method | time | IC50 [µM]
O=C(Nc1cc(OCCN2CCCC2)c2ccccc2n1)c1cc(OCCN2CCCC2)cc(C(=O)Nc2cc(OCCN3CCCC3)c3ccccc3n2)n1 | U2OS | ATP luminescence | 72 h | 2.1
COc1cc(Nc2nccc(-c3cnn4nc(OC)ccc34)n2)cc(C(F)(F)F)c1 | SK-N-SH | ATP luminescence | – | 0.97
CSc1nc(NC(=S)NCCc2ccccc2)n(-c2ccc(C(=O)O)cc2)n1 | RPE-1 | MTT | – | 28.3
NCCCOc1cc(NC(=O)c2cccc(C(=O)Nc3cc(OCCCN)c4ccccc4n3)n2)nc2ccccc12 | U2OS | ATP luminescence | 72 h | 1.5
CC(C)C[C@H](NC(=O)[C@H](Cc1ccccc1)NC(=O)c1cnccn1)B(O)O | RL95-2 | ATP luminescence | – | 0.012
NCCCOc1cc(NC(=O)c2cc(OCCN)cc(C(=O)Nc3cc(OCCCN)c4ccccc4n3)n2)nc2ccccc12 | U2OS | ATP luminescence | 72 h | 14.1
COc1cc(-c2ncn(/C=C\C(=O)OC(C)C)n2)cc(C(F)(F)F)c1 | NB-4 | – | 72 h | 0.169
CC(C)[C@H](N)C(=O)N1CCC[C@H]1B(O)O | HEL | ATP luminescence | 48 h | > 60
CS(=O)(=O)c1nc(N)n(-c2ccc(C(=O)O)cc2)n1 | RPE-1 | MTT | – | 34.2
COc1cc(C(=O)Nc2cc(OCCN3CCCC3)c3ccccc3n2)nc(C(=O)Nc2cc(OCCN3CCCC3)c3ccccc3n2)c1 | U2OS | ATP luminescence | 72 h | 1.6
CCCCc1ccc2[nH]c(NC(=O)OC)nc2c1 | SCC-9 | CCK-8 | 72 h | 0.0769
CN1c2ccccc2C(=O)N2[C@H](C(=O)Nc3ccc(/C=C/C(=O)NO)cc3)Cc3c([nH]c4ccccc34)[C@@H]12 | HEL | – | – | 0.34
COc1nc(OCc2cccc(-c3ccccc3)c2C)ccc1CNCCNC(C)=O | HCT-8 | MTT | – | 3.9
CSc1nc(/N=C/c2cc([N+](=O)[O-])ccc2O)n(-c2ccc(C(=O)O)cc2)n1 | RPE-1 | MTT | – | 24
Nc1ncc(-c2cnn(C3CCNCC3)c2)cc1-c1nnc(CC2CC2)o1 | NB-4 | trypan blue | 72 h | 0.846
N[C@@H](CC(=O)N1CCN(C(c2ccc(F)cc2)c2ccc(F)cc2)CC1)C(=O)N1Cc2ccccc2C1 | SKM-1 | ATP luminescence | 48 h | 0.346
COc1ccc(O)c(/C=N/c2nc(SC)nn2-c2ccc(C(=O)O)cc2)c1 | RPE-1 | MTT | – | 35.2
NCCOc1cc(NC(=O)c2cc(OCc3ccc(F)cc3)cc(C(=O)Nc3cc(OCCN)c4ccccc4n3)n2)nc2ccccc12 | U2OS | ATP luminescence | 72 h | 5.6
CC[C@@H](C)[C@H](N)C(=O)N1Cc2ccccc2C1 | HEL | ATP luminescence | 48 h | > 60
CC(=O)Oc1ccc2c(c1)C(C)=CC(C)(C)N2Cc1ccccc1 | PLC5 | MTT | 72 h | 18
C#CCOc1cc(C(=O)Nc2cc(OCCN)c3ccccc3n2)nc(C(=O)Nc2cc(OCCN)c3ccccc3n2)c1 | U2OS | ATP luminescence | 72 h | 4.9
CSc1nc(/N=C/c2cc(C)ccc2O)n(-c2ccc(C(=O)O)cc2)n1 | RPE-1 | MTT | – | 36
